Reference: ChEMBL document CHEMBL2331367, “Alkaloids from Microcos paniculata with cytotoxic and nicotinic receptor antagonistic activities” (J Nat Prod, 2013)
Calls of active or inactive are those of the source. The rule behind the calls is not given here.

Columns and labels:
HT-29 = assay: Cytotoxicity against human HT-29 cells assessed as inhibition of cell proliferation after 3 days by SRB assay; assay type: functional, cell-based; details: HT-29, 72 h
[1] = target: Neuronal acetylcholine receptor; alpha3/beta4 (Homo sapiens) (UniProt P30926+P32297); assay: Antagonist activity at human recombinant alpha3beta4 nAChR expressed in human HEKtsA201 cells assessed as inhibition of epibatidine-stimulated calcium accumulation at 10 uM pretreated and cotreated with epibatidine by fluorescence plate reader analysis; assay type: cell-based
Procedure, shortened: (§1)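 HEKtsA201 cells stably expressing human α3β4 or α4β2 nAChR, plated 2.0–2.3×10^5/well on poly-L-ornithine 24 h before assay; loaded with Calcium 5 NW dye in HEPES-buffered Krebs, 1 h room temperature. Compound (10 μM) added at 20 s, then 1 μM epibatidine at 60 s while compound remained. Fluorescence (ex 485/em 525 nm) recorded 120 s; net response expressed as % of epibatidine control; triplicates.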

[2] = target: Neuronal acetylcholine receptor; alpha4/beta2 (Homo sapiens) (UniProt P17787+P43681); assay: Antagonist activity at human recombinant alpha4beta2 nAChR expressed in human HEKtsA201 cells assessed as inhibition of epibatidine-stimulated calcium accumulation at 10 uM pretreated and cotreated with epibatidine by fluorescence plate reader analysis; assay type: cell-based; procedure, shortened: as §1
[3] = Cytotoxicity against human CCD-112CoN cells assessed as inhibition of cell proliferation after 3 days by SRB assay; assay type: cell-based; details: 72 h
Procedure, shortened: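 CCD-112CoN normal human colon cells grown in MEME with 10% FBS, pyruvate, non-essential amino acids, 37 °C 5% CO2; used ~70% confluent, 7,600 cells/well. Serial dilutions added in triplicate (10% DMSO vehicle), incubated 3 days; cells TCA-fixed, stained with 0.4% sulforhodamine B, dye solubilized in 10 mM Tris, absorbance 515 nm; IC50 by non-linear regression.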

[4] = Selectivity ratio of IC50 for human CCD-112CoN cells to IC50 for human HT29 cells; assay type: ADME, cell-based, HT-29; details: CCD-112CoN cells and HT29 cells, read-out: Ratio IC50

SMILES	IC50 (HT-29)	inhibition [1]	inhibition [2]	IC50 [3]	selectivity ratio [4]
CCCC/C=C/C=C/C=C/[C@@H]1CC[C@@H](O)[C@H](C)[N+]1(C)[O-] (some centres undefined) [MICROGREWIAPINE B]	> 10 µM	82.7%	79.3%		
COc1cc2c3cc1Oc1cc(ccc1O)C[C@@H]1c4c(cc(OC)c(O)c4Oc4ccc(cc4)C[C@@H]3N(C)CC2)CC[N+]1(C)C		54%	61%		
CCCC/C=C/C=C/C=C/[C@@H]1CC[C@@H](O)[C@H](C)N1		53%	59%		
COc1ccc(CCNC(=O)/C=C/c2ccc(O)c(O)c2)cc1	> 10 µM	14%	21.8%		
CNC1(C)C2CCC(C2)C1(C)C (centres undefined)		88.3%	91.8%		
O=C1c2ccccc2-c2c3c(cc4ccnc1c24)OCO3 [LIRIODENINE]	> 10 µM	19.3%	13.3%		
CCCC/C=C/C=C/C=C/[C@@H]1CC[C@@H](O)[C@H](C)N1C [MICROGREWIAPINE A]	6.8 µM	58.2%	74%	30.4 µM	4
CCCC/C=C/C=C/C=C/[C@@H]1CC[C@H](O)[C@H](C)[N+]1(C)[O-] (some centres undefined) [MICROGREWIAPINE C]	> 10 µM	82.8%	67.3%		
O=C(OCC1CCCN(CCCc2ccccc2)C1)c1ccccc1-c1ccccc1 (centres undefined)		inactive	39%		
CCCC/C=C/C=C/C=C/[C@@H]1CC[C@@H](OC(C)=O)[C@H](C)N1C	> 10 µM		44.1%		
CC(=O)O[C@H]1C(=O)[C@@]2(C)[C@H]([C@H](OC(=O)c3ccccc3)[C@]3(O)C[C@H](OC(=O)[C@H](O)[C@@H](NC(=O)c4ccccc4)c4ccccc4)C(C)=C1C3(C)C)[C@]1(OC(C)=O)CO[C@@H]1C[C@@H]2O [PACLITAXEL]	0.001 µM			23 µM	
